The values below come from publication PMC3786144 (Biochimica et biophysica acta, 2013).

In experiment [1] the target is ALK3 (Homo sapiens, UniProt P36894). The experiment is described as follows: In vitro kinase reaction. Format: biochemical. The method in brief: (§1)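 Radiometric filter-binding assay with purified recombinant kinase/substrate pairs. Reactions ran with ATP plus 33P-ATP (10 μM final) at 10 test compound concentrations in triplicate, in 20 mM Hepes pH 7.5, 10 mM MgCl2, 1 mM EGTA, 2 mM DTT, 1% DMSO, for 120 min at 25 °C. Products were spotted on P81 paper and washed in 0.75% phosphoric acid. Activity was expressed as % of DMSO control; IC50 came from curve fitting.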
ALK3, sequence (P36894 24-532): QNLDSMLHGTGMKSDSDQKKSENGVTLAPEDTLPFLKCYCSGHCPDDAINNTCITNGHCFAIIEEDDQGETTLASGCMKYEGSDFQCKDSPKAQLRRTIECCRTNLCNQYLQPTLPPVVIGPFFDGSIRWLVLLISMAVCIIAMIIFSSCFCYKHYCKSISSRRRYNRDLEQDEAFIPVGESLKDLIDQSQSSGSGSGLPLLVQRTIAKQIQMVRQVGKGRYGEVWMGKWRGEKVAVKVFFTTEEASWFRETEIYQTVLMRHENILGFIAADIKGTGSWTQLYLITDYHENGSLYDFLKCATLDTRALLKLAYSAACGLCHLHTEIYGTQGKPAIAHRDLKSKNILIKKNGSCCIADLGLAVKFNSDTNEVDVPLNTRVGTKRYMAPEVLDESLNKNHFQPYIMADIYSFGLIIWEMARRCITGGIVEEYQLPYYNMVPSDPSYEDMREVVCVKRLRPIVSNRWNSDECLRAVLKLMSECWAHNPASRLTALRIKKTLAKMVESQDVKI

In experiment [2] the test system is Smad1/5. The note with it: A549 cells; cited from earlier work.
Experiment [3] relates to HCT116 cells. The experiment is described as follows: Proliferation of HCT116 cells. Format: cell-based. The note with it: preliminary results.
The test system of experiment [4] is constitutively active ALK1. The experiment can be described thus: Id1 reporter activated by constitutively active ALK1 in NIH3T3 cells. Format: cell-based. The note with it: NIH3T3, Id1 −1150 reporter, AZD0530 100 nM overnight in 0.2% serum. The method in brief: (§2)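 NIH3T3 cells, 4 × 10^4 per well, received fresh 10% NCS and were then transfected with 100 ng Renilla SV40 control, 100 ng mouse Id1 −1150 firefly reporter and 25 ng constitutively active ALK. Next day they went into 0.2% serum with 100 nM test compound or DMSO overnight. Dual-luciferase readout; firefly was normalised to Renilla.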

The target of experiment [5] is ALK1 (Homo sapiens, UniProt P37023). The experiment is described as follows: In vitro kinase reaction. The format is biochemical. An outline of the steps:
as §1

The test system of experiment [6] is Id1 promoter. The experiment can be described thus: Id1 promoter luciferase reporter assay in NIH3T3 cells. Format: cell-based, mouse.
For experiment [7], the system named is Id1. Conditions: A549 lung carcinoma cell line; cited from earlier work.
The target of experiment [8] is constitutively active ALK3 (Homo sapiens, UniProt P36894, Q233D). The experiment can be described thus: Id1 reporter activated by constitutively active ALK3 in NIH3T3 cells. The format is cell-based. Conditions: NIH3T3, Id1 −1150 reporter, AZD0530 100 nM overnight in 0.2% serum. The method in brief: as §2
constitutively active ALK3, sequence (P36894 24-532 Q233D): as the sequence (P36894 24-532) above, with Q210D counted along it
Experiment [9] deals with plasminogen activator inhibitor-1 (PAI-1). The experiment is described as follows: PAI-1 mRNA expression by qPCR in NIH3T3 cells. The note with it: NIH3T3, AZD0530 100 nM 1 hour, then 20% serum. Format: cell-based, mouse. An outline of the steps:
(§3)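 NIH3T3 cells were starved overnight in 0.2% serum and pretreated 1 hour with test compound. They were then induced with 20% NCS for 0–120 min. RNA was taken up in Tri Reagent, and cDNA was made from 1 μg total RNA with random hexamers. qPCR was normalised to 18s rRNA. Values are means of three experiments ± standard deviations.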
(Real-time PCR tracks product formation cycle by cycle.)

The test system of experiment [10] is c-fos promoter. The experiment can be described thus: c-fos promoter luciferase reporter assay in NIH3T3 cells. The note with it: NIH3T3, AZD0530 100 nM 1 hour, then 20% NCS 4 hours. Format: cell-based, mouse. The method in brief:
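NIH3T3 cells, 4 × 10^4 per well, were transfected with 100 ng c-fos promoter firefly reporter plus 100 ng SV40-Renilla control. Next day they were starved overnight in 0.2% NCS, treated 1 hour with 100 nM test compound, then induced with 20% NCS for 4 hours. Dual-luciferase assay; firefly was normalised to Renilla.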
For orientation: In a reporter assay the amount or activity of a reporter protein is the signal.

In experiment [11] the test system is c-fos. The experiment is described as follows: c-fos mRNA expression by qPCR in NIH3T3 cells. The format is cell-based, mouse. Conditions: then 20% serum. An outline of the steps: as §3
For experiment [12], the system named is Id1. The experiment can be described thus: Id1 mRNA expression by qPCR in NIH3T3 cells. The note with it: for Id1 RNA levels on serum induction: then 20% serum 0 to 120 minutes; for response of the Id1 gene to serum: data not shown. Format: cell-based, mouse.
Experiment [13] has as its target T1, BMPR-2 (Homo sapiens, UniProt Q13873).
T1 sequence (Q13873 27-1038): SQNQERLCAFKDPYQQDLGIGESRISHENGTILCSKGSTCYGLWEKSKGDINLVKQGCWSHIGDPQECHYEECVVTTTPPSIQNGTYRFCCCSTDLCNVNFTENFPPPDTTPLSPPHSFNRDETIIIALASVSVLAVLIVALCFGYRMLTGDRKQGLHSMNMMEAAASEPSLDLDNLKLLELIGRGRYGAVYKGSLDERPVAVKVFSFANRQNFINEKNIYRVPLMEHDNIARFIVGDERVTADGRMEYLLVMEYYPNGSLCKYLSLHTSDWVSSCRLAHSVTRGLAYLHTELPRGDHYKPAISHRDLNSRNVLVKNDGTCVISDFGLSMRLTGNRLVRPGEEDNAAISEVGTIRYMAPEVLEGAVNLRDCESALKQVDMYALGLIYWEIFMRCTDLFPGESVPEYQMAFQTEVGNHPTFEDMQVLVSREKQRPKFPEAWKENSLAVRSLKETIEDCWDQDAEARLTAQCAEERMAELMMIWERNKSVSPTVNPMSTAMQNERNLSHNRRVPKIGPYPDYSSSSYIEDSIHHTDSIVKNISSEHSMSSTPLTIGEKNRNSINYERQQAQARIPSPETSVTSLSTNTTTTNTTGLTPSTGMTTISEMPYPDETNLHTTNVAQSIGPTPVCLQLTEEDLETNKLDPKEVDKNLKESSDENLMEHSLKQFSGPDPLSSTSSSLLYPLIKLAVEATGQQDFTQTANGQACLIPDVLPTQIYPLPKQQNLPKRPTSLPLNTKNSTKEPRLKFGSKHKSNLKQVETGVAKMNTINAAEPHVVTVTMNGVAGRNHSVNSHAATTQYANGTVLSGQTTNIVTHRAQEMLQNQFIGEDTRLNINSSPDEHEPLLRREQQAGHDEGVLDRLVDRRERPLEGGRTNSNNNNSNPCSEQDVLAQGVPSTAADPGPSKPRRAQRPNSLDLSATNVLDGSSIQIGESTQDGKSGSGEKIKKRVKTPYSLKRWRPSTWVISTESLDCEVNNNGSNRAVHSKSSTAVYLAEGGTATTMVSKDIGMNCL
The experiment can be described thus: In vitro kinase reaction. The format is biochemical. Conditions: 10 μM ATP, 120 minutes at 25 °C. An outline of the steps:
as §1

For experiment [14], the system named is Id3. The experiment is described as follows: Id3 mRNA expression by qPCR in NIH3T3 cells. Format: cell-based, mouse. The note with it: NIH3T3, AZD0530 100 nM 1 hour, then 20% serum. An outline of the steps:
as §3

The test system of experiment [15] is Smad1/5/8. The experiment is described as follows: Total Smad1/5/8 immunoblot in NIH3T3 cells. Conditions: NIH3T3, Dorsomorphin 1μM 1 hour, then serum. The format is cell-based, mouse. An outline of the steps:
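Serum-starved NIH3T3 cells were treated 1 hour with DMSO or test compound, then serum-stimulated. Lysis was in passive lysis buffer, followed by SDS-PAGE (10% or 12%) and nitrocellulose transfer with 6% milk block. Phospho-specific or total primaries (1:1000) were applied overnight at 4°C, then fluorescent secondaries (1:10,000) for 1 hour at room temperature, with infrared imaging. Actin served as loading control.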
For orientation: In western blotting, separated proteins are transferred to a membrane and probed.

Experiment [16] deals with phospho-Smad1/5/8. The experiment can be described thus: Phospho-Smad1/5/8 immunoblot in HCT116 cells. Format: cell-based. The note with it: HCT116, Dorsomorphin 1 μm. An outline of the steps:
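HCT116 cells were starved overnight in 0.2% serum with DMSO or test compound, lysed in passive lysis buffer and cleared at 11,000 × g. Proteins were run by SDS-PAGE and blotted to nitrocellulose. Phospho-Smad1/5/8 primary (1:1000) was applied overnight at 4°C, followed by fluorescent secondary (1:10,000) and infrared imaging. Actin served as loading control.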

Experiment [17] deals with Id1. The experiment is described as follows: Id1 mRNA expression by qPCR in HCT116 cells. Conditions: HCT116, Dorsomorphin 1 μm. The format is cell-based. An outline of the steps: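 HCT116 cells, kept in DMEM with 10% FBS at 5% CO2, were starved overnight in 0.2% serum with DMSO or test compound. RNA was isolated in Tri Reagent. cDNA was made from 1 μg total RNA with random hexamers. Id1 mRNA was quantified by qPCR normalised to 18s rRNA.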

Experiment [18] has as its system phospho-Smad1/5/8. The experiment can be described thus: Phospho-Smad1/5/8 immunoblot in NIH3T3 cells. The format is cell-based, mouse. Conditions: NIH3T3, Dorsomorphin 1μM 1 hour, then serum.
Experiment [19] concerns Id1. Conditions: MDA-MB-231 breast carcinoma line; cited from earlier work.
[20] abbreviates: NIH3T3, AZD0530 100 nM 1 hour, then 20% NCS 4 hours.

Read-outs that look alike come from different tables or passages of the source.

ALK1, sequence (P37023 22-503): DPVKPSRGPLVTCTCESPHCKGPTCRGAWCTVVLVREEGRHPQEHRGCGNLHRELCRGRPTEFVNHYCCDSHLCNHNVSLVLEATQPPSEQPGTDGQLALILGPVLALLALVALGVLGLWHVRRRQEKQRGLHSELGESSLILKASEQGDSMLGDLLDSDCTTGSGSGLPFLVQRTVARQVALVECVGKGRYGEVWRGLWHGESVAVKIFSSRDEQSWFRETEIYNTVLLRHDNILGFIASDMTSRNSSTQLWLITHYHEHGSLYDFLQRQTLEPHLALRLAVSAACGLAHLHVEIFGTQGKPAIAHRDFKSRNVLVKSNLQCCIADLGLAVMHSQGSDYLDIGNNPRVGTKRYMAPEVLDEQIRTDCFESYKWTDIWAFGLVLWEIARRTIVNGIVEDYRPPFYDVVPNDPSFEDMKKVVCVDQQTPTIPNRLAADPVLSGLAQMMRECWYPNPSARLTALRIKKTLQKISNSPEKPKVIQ

With `CN1CCN(CCOc2cc(OC3CCOCC3)c3c(Nc4c(Cl)ccc5c4OCO5)ncnc3c2)CC1` [AZD0530, saracatinib], the IC50 in [1] is 3 to 30 nM. Besides, the “activation of Smad1/5” value in experiment [2] was “prevented activation”. The “proliferation of HCT116 cells” value in experiment [3] was “did not reduce”. The “activation of the Id1 promoter by constitutively active ALK1” value in [4] is on record as “significantly decreased”. The IC50 in [5] lay within 3 to 30 nM. In experiment [6] (setting [20]), the “Id1 serum induction, promoter activation (−1150 Id1 reporter)” value is “complete loss” and the “serum induction of the 4X BRE-SBE reporter” value was “blocked”. Further, the Id1 expression result in experiment [7] is given as “inhibit Id1 expression”. Besides, in experiment [8], the “activation of the Id1 promoter by constitutively active ALK3” value was “significantly decreased”. Further, in [9], the “PAI-1 serum activation (mRNA)” value was “decrease in serum activation”. The “serum induction of the c-fos promoter (reporter)” value in [10] is “little effect”. Further, the “c-fos induction by serum (mRNA)” value in experiment [11] (NIH3T3, AZD0530 100 nM 1 hour) is “no effect”. In addition, in [12] (NIH3T3, AZD0530 100 nM 1 hour, then 20% serum), the “Id1 serum induction, mRNA expression” value is on record as “complete loss”. Moreover, in experiment [13], the “inhibition of BMPR-2 kinase activity” value is given as “no inhibition”. The “Id3 expression on serum induction” value in experiment [14] was “strongly reduced”.
As to `c1cc(-c2cnn3cc(-c4ccc(OCCN5CCCCC5)cc4)cnc23)ccn1` [Dorsomorphin, dorsomorphin], in experiment [15], the “total level of Smad1/5/8” value is “unchanged”. In experiment [16], the phospho-Smad1/5/8 levels result is “inhibition”. Further, the “Id1 expression (mRNA)” value in experiment [17] was “inhibition”. Also, the “phosphorylation of Smad1/5/8” value in experiment [18] is reported as “inhibits the phosphorylation”. Besides, in [12] (NIH3T3, Dorsomorphin 1 hour, then 20% NCS 1 hour), the “induction of Id1 mRNA in response to serum” value is given as “strongly inhibited”.
For the molecule `O=c1cc(N2CCOCC2)oc2c(-c3ccccc3)cccc12` [LY294002], in experiment [11] (NIH3T3, LY294002 10 μM 1 hour), the “c-fos expression on serum induction” value is on record as “little effect”. The “Id1 RNA levels on serum induction” value in [12] (NIH3T3, LY294002 10 μM 1 hour) is “unchanged”.
For `O=C(NOC[C@H](O)CO)c1ccc(F)c(F)c1Nc1ccc(I)cc1F` [PD0325901], the “c-fos expression on serum induction” value in experiment [11] (NIH3T3, PD0325901 5 μM 1 hour) was “dramatically decreased”. Besides, the “Id1 RNA levels on serum induction” value in experiment [12] (NIH3T3, PD0325901 5 μM 1 hour) is reported as “unchanged”.
Take `CC(C)(C)n1nc(-c2ccc(Cl)cc2)c2c(N)ncnc21` [PP2]: the Id1 expression result in experiment [19] is reported as “inhibited Id1 expression”. Also, in experiment [12], the “response of the Id1 gene to serum” value is recorded as “Neither another Src inhibitor, PP2, nor the BCR-abl inhibitor, imatinib, had any effect”.
As to `C[C@@H]1C[C@@H]([C@H](O)CC2CC(=O)NC(=O)C2)C(=O)[C@@H](C)C1` [cycloheximide], the “BMP2 induction of Id1 in the presence of the protein synthesis inhibitor” value in experiment [12] (NIH3T3, 50 μg/ml cycloheximide, BMP2 (supplemental Fig. S3)) is “higher”.
With `Cc1ccc(NC(=O)c2ccc(CN3CCN(C)CC3)cc2)cc1Nc1nccc(-c2cccnc2)n1` [imatinib], in experiment [12], the “response of the Id1 gene to serum” value is given as “Neither another Src inhibitor, PP2, nor the BCR-abl inhibitor, imatinib, had any effect”.

B1: Noggin: BMP antagonist noggin (protein, UniProt Q13253 28-232, looked up)
Noggin: QHYLHIRPAPSDNLPLVDLIEHPDPIFDPKEKDLNETLLRSLLGGHYDPGFMATSPPEDRPGGGGGAAGGAEDLAELDQLLRQRPSGAMPSEIKGLEFSEGLAQGKKQRLSKKLRRKLQMWLWSQTFCPVLYAWNDLGSRFWPRYVKVGSCFSKRSCSVPEGMVCKPSKSVHLTVLRWRCQRRGGQRCGWIPIQYPIISECKCSC
As for B1, in experiment [6] (NIH3T3, mId1 −1150 reporter, noggin during serum-starvation, 20% serum), the “serum activation of the Id1 promoter (reporter assay)” value is given as “abolished serum activation”. The “serum induction of Id1 mRNA” value in [12] (NIH3T3, 100 ng/ml noggin during serum-starvation, 20% serum) is given as “abolished serum induction”.

Broadly, the IC50 is the concentration that inhibits the measured activity by half. Read a high IC50 as weaker potency.
